Results reported in ChEMBL document CHEMBL1145760, “Design, synthesis and biological evaluation of benzimidazole/benzothiazole and benzoxazole derivatives as cyclooxygenase inhibitors” (Bioorg Med Chem Lett, 2003).

Legend:
[1] = target: T1, Prostaglandin G/H synthase 2 (Homo sapiens, UniProt P35354); assay: Inhibitory activity against Prostaglandin G/H synthase 2 in human whole blood assay as LPS induced PGE-2 generation.; assay type: tissue-based
T1 sequence (P35354 whole entry): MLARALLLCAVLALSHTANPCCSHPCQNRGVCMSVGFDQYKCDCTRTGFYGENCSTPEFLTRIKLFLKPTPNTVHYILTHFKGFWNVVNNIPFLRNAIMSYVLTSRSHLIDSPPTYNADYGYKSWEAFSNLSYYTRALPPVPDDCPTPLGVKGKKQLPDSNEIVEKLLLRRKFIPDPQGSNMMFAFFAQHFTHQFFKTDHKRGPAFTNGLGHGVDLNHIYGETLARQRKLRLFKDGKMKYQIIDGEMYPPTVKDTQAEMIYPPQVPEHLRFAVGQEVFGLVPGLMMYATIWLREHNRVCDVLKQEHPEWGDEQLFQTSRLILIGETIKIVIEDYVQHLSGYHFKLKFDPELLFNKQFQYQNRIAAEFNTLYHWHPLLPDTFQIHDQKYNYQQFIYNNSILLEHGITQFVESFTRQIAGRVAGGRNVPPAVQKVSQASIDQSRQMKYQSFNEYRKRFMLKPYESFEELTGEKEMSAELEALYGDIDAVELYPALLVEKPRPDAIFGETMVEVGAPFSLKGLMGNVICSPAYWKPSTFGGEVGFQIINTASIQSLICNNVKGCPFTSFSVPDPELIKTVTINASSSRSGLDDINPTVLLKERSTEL

[2] = target: T2, Prostaglandin G/H synthase 1 (Homo sapiens, UniProt P23219); assay: Inhibitory activity against Prostaglandin G/H synthase 1 in human whole blood assay as TXB2 generation; assay type: tissue-based
How it was run: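 COX-1 activity measured in human whole blood by TXB2 generation. IC50 values were estimated by nonlinear regression of dose–response curves and are the average of three determinations.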

[3] = target: T2, Prostaglandin G/H synthase 1; assay: Ratio for inhibition of COX-1 to that of COX-2

T2 sequence (P23219 whole entry): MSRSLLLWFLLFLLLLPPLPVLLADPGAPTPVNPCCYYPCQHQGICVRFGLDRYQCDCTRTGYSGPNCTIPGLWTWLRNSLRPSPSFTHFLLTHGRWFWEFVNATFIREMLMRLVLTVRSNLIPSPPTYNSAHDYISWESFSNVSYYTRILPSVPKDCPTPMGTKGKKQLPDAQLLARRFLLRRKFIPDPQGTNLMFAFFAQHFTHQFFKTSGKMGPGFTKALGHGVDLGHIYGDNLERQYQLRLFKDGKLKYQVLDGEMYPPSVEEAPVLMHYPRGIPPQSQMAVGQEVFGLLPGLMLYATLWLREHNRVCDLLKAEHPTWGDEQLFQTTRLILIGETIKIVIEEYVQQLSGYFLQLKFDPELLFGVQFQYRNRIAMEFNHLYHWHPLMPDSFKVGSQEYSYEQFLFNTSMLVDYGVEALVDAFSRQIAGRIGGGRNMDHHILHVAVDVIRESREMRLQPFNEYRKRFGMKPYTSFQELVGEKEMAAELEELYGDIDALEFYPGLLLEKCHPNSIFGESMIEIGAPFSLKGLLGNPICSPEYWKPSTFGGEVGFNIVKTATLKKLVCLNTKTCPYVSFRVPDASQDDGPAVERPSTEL

IC50 [1]	IC50 [2]	Ratio [3]	SMILES
> 10 µM			CCCCCCCCCCCCCCCc1cccc(OC)c1CSc1nc2cc(OC(F)F)ccc2[nH]1
> 10 µM			CCCCCCCCCCCCCCCc1cccc(OCC)c1CSc1nc2ccccc2o1
> 10 µM			CCCCCCCCCCCCCCCc1cccc(OCC)c1CSc1nc2ccccc2s1
2.27 µM	> 500 µM		CCCCCCCCCCCCCCCc1cccc(OC)c1CSc1nc2ccc([N+](=O)[O-])cc2[nH]1
> 10 µM			CCCCCCCCCCCCCCCc1cccc(OC)c1CSc1nc2cc(OC)ccc2[nH]1
1.47 µM	> 500 µM	> 340	CCCCCCCCCCCCCCCc1cccc(OCC)c1CSc1nc2ccccc2[nH]1
6.25 µM	> 500 µM		CCCCCCCCCCCCCCCc1cccc(OCC)c1CSc1nc2ccc(OC)cc2[nH]1
> 10 µM			CCCCCCCCCCCCCCCc1cccc(OCC)c1CSc1nc2ccc(C)cc2[nH]1
1.06 µM	> 500 µM	> 470	CCCCCCCCCCCCCCCc1cccc(OC)c1CSc1nc2ccccc2s1
		> 220	CCCCCCCCCCCCCCCc1cccc(OC)c1CSc1nc2cc([N+](=O)[O-])ccc2[nH]1
3.84 µM	> 500 µM		CCCCCCCCCCCCCCCc1cccc(OCC)c1CSc1nc2ccc([N+](=O)[O-])cc2[nH]1
		> 80	CCCCCCCCCCCCCCCc1cccc(OCC)c1CSc1nc2cc(OC)ccc2[nH]1
2.77 µM	> 500 µM	> 220	CCCCCCCCCCCCCCCc1cccc(OC)c1CSc1nc2ccccc2o1
1 µM	384 µM	384	CCCCCCCCCCCCCCCc1cccc(O)c1CSc1nc2cc(OC)ccc2[nH]1
> 10 µM			CCCCCCCCCCCCCCCc1cccc(OCC)c1CSc1nc2ccc(OC(F)F)cc2[nH]1
		> 130	CCCCCCCCCCCCCCCc1cccc(OCC)c1CSc1nc2cc([N+](=O)[O-])ccc2[nH]1
> 10 µM			CCCCCCCCCCCCCCCc1cccc(OC)c1CSc1nc2ccccc2[nH]1
2.63 µM	> 500 µM	> 190	CCCCCCCCCCCCCCCc1cccc(OC)c1CSc1nc2cc(C)ccc2[nH]1
